Results pooled from the literature.
Compare with care: the assays were run in different laboratories. Values after ≈ are worked out from the molar mass of the structure shown.

CCCCCCCCCCCCCCCC(=O)NCCOC(=O)C[C@@H](CN)CC(C)C  thermodynamic solubility (aqueous buffer; 12 h, pH 6.8, 37 °C): 3780 µg/mL
Cc1ccccc1CN1C(=O)C2=C(CCN(Cc3ccccc3)C2)N2CCN=C12  solubility (shake flask; aqueous buffer; pH 6): 260 µg/mL (≈ 673 µM)
CN1CCN(c2cccc(-c3ccc4ncnc(Nc5ccc(Cl)c(C(F)(F)F)c5)c4c3)c2)CC1  thermodynamic solubility (aqueous buffer; pH 7.4, 25 °C): < 1.4 µM
O=C(N1CCCCC1)C12CC(c3ccccc3)(C1)C2  kinetic solubility (PBS; 2 h, pH 7.4, 25 °C): 266 µM (≈ 67.9 µg/mL)
CCN(CC)CCNC(=O)c1cc(S(C)(=O)=O)ccc1OC  kinetic solubility (PBS; 2 h, pH 7.4, 25 °C): 394 µM (≈ 129 µg/mL)
N#Cc1ccc(C[C@H](Nc2nnc(-c3ccc(F)cc3)o2)C(=O)N2CCc3ccccc32)cc1  kinetic solubility (aqueous buffer; 2 h, pH 7.4, 37 °C): 4.8 µM (≈ 2.18 µg/mL)
Fc1ccccc1Nc1nc(-c2ccncc2)nc2c1CNCC2  thermodynamic solubility (PBS; 24 h, pH 7.4): 596 µM
N#Cc1ccc(C[C@H](Nc2c(Nc3ccc(Br)cc3)c(=O)c2=O)C(=O)N2CCc3ccccc32)cc1  kinetic solubility (aqueous buffer; 2 h, pH 7.4, 37 °C): 9.2 µM (≈ 4.98 µg/mL)
CCCCCCCCCCCCCCCC(=O)NCCO  thermodynamic solubility (aqueous buffer; 12 h, pH 6.8, 37 °C): < 16 µg/mL
FC(F)(F)c1cc(Nc2ncnc3ccc(-c4cccc(N5CCOCC5)c4)cc23)ccc1Cl  thermodynamic solubility (aqueous buffer; pH 7.4, 25 °C): < 0.7 µM
N#Cc1ccc(C[C@H](NC(=O)Nc2ccc(F)cc2)C(=O)N2CCc3ccccc32)cc1  kinetic solubility (aqueous buffer; 2 h, pH 7.4, 37 °C): 10.5 µM (≈ 4.5 µg/mL)
CN1CCN(c2cccc(-c3ccc4ncnc(Nc5ccc(Cl)c(Cl)c5)c4c3)c2)CC1  thermodynamic solubility (aqueous buffer; pH 7.4, 25 °C): < 1.7 µM
N#Cc1ccc(C[C@H](Nc2nnc(-c3ccc(F)cc3)s2)C(=O)N2CCc3ccccc32)cc1  kinetic solubility (aqueous buffer; 2 h, pH 7.4, 37 °C): 4.5 µM (≈ 2.11 µg/mL)
C=CCn1c(=O)c2cnc(Nc3ccc(N4CCN(C)CC4)cc3)nc2n1-c1ccc2c(n1)[C@@](O)(CC)CC2  thermodynamic solubility (PBS; pH 7.4): 2130 µM
CO[C@H]1C[C@@H]2CC[C@@H](C)[C@@](O)(O2)C(=O)C(=O)N2CCCC[C@H]2C(=O)O[C@H]([C@H](C)C[C@@H]2CC[C@@H](O)[C@H](OC)C2)CC(=O)[C@H](C)/C=C(\C)[C@@H](O)[C@@H](OC)C(=O)[C@H](C)C[C@H](C)/C=C/C=C/C=C/1C  thermodynamic solubility (aqueous buffer; 18 h, pH 7.4): 6 µM
N#Cc1ccc(C[C@H](Nc2c(Nc3ccc(F)cc3)c(=O)c2=O)C(=O)N2CCc3ccccc32)cc1  kinetic solubility (aqueous buffer; 2 h, pH 7.4, 37 °C): 11.8 µM (≈ 5.67 µg/mL)
